The series concerns MS2 coat protein. The experiment in a line: apparent Kd, MS2 coat protein; higher = weaker binding; RNA-MaP array; FMN 200 µM where present. In short, it runs like this: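 The apparent Kd comes from binding curves fitted cluster by cluster, filtered, and summarised as a median. Those curves followed SNAP-549-labelled MS2 coat protein from 0.7 or 1.5 nM, doubling to 3 µM, on Illumina sequencing-chip clusters where stalled E. coli RNA polymerase had transcribed the designs, without and then with constant ligand. The buffer was 100 mM Tris-HCl pH 7.5, 80 mM KCl, 4 mM MgCl2, BSA, DTT, yeast tRNA and Tween-20, and green signal was normalised to red-channel RNA signal and control-cluster median Fmax.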

Setting [1] is: designed as: ON switch for flavin mononucleotide, no ligand.
[2] abbreviates: ligand present: flavin mononucleotide, designed as: ON switch for flavin mononucleotide.
Where [3] appears, read: designed as: OFF switch for flavin mononucleotide, no ligand.
[4] abbreviates: ligand present: flavin mononucleotide, designed as: OFF switch for flavin mononucleotide.

As a reminder, the apparent Kd is a dissociation constant that holds for the conditions of the assay. In the case of “CGUGACGACAUAGGAUAUUGAUACAUGAGGAUCACCCAUGUCACCCAUUUAUCUCUAAGUGUUGACAAGAAGGAUGUGGUCACG”, the “apparent Kd” value under setting [1] was 10.1 nM and the “apparent Kd” value under setting [2] was determined as 9.33 nM. The matching figures for “UGUUGUAUUACAGGAUAUCUAGAAUUUUUAUUUAGAGAAGGGUAUUCACAUGAGGAUCACCCAUGUAUAUACGAGGAAGUUGUG”: 33.7 nM and 33.8 nM.

On to “UUUUAAUAAGAGAAGGAGGACUUCAUGAGGAUCACCCAUGUGUUAGUACUUAGGAUAUUUAAUAACAUGAGGAUCACCCAUGUC”, for which the “apparent Kd” value is, setting by setting: under setting [1], 44.1 nM; under setting [2], 43 nM. The like results for “UGGUACUAGGGAGGAUAUGGGAAGAUACAUGAGGAUCACCCAUGUUUAAGAAUGCCGAGAGGCAACCAGAAGGCCCUAGUACCU” were, in that order, 8.27 nM and 5.57 nM. As to “GCUGCAUAGGCAGGAUAUGCAAAAGCAGAUGCAAAGCAUUUGUAAAACACAUGAGGAUCACCCAUGUAGAAGGGCCUGUGCAGU”, the “apparent Kd” value runs as follows: under setting [3], 21.8 nM; under setting [4], 21.5 nM. On to “UAUAUAUAGUAAGGAUAUGUAUUAAUUUUACAAACAGAAGGUACUGACAUGAGGAUCACCCAUGUUUUAGUGUGGGCAUGUAGA”, for which the “apparent Kd” value was 59.9 nM under setting [3] and 72.6 nM under setting [4]. As to “UUAUUAUAUGUAGGAUAUGCAUAUUACUAUUGUGCAGAAGGACAUGAGGAUCACCCAUGUAUAUUAUUAUUAUAUAUUAUAUAU”, the “apparent Kd” value came out at 15.8 nM under setting [3] and 15.7 nM under setting [4].

For the sequence “CCUCCCUGAGGAUAUCCACCCUCAUACAUGAGGAUCACCCAUGUUCAACCCUGGGUUCCCGGAGAAGGCAGCUUCC”, the “apparent Kd” value runs as follows: under setting [3], 260 nM; under setting [4], 263 nM.

Turning to “GGUCGUCACAUUUACAUGAGGAUCACCCAUGUCGAAAGACAUGAGGAUAUGCAUCCUAAUUGGAUGCAGAAGGCAUGGACGACC”, the “apparent Kd” value runs as follows: under setting [1], 445 nM; under setting [2], 249 nM.

As to “CAGCUGAAAGUCAGGAUAUCUAGAGCGAUAGCUCUAGAGAAGGGACAUGAGGAUCACCCAUGUCACUCCAGCUG”, the “apparent Kd” value is 17.1 nM under setting [3] and 20.4 nM under setting [4]. The like results for “AAGAAGUGAGGAUAUGUAUCAGUAUAGUUGCCUAUACUGAUGUAGAAGGCACAUGAGGAUCACCCAUGUCCUAA” were, in that order, 20.8 nM and 25 nM. On to “UUUCUACAUGAGGAUCACCCAUGUCAACAAAGUCGAGGAUAUGGGCAUAUUAUCUUAUUUCCAGAAGGCGAUUUCU”, for which the “apparent Kd” value runs as follows: under setting [1], 145 nM; under setting [2], 29.5 nM. Take “CAGUACUGAGGAUAUACAUGAGGAUCACCCAUGUGUUCCAGCUUGGAAACUAGCAAAAGUAGAAGGCAGUACUG”: the “apparent Kd” value by setting is: under setting [3], 14.8 nM; under setting [4], 158 nM. As for “GCAGGUCGAGGAUAUACAUGAGGAUCACCCAUGUGAUUAGCAGUCCUCGGACUGCAAUGUAGAAGGUGACCUGC”, the “apparent Kd” value worked out at 148 nM under setting [3] and 501 nM under setting [4]. For “GGAGCCGGCACUGAGGAUAUUCAUAUUAAAACAUGAGGAUCACCCAUGUAGGCCAGAAGGCCUUGGGAGAAGGCAGGUCGGCUCG”, the “apparent Kd” value came out at 423 nM under setting [1] and 27.9 nM under setting [2].

For the sequence “UGCAGACGAGGAUAUGAUUAAUAAUACAUGAGGAUCACCCAUGUAAUACUGAUCUAUGGAUCAGAAGGCGUCUGCU”, the “apparent Kd” value amounted to 17.3 nM under setting [3] and 14.6 nM under setting [4].

For the sequence “UUACUCAUGUAAGGAUAUGCAGCCGAAACGGCUGCAGAAGGUACUAUAAUACAUGAGGAUCACCCAUGUCUUUUUAAUUUAGAC”, the “apparent Kd” value came to 51.2 nM under setting [1] and 78 nM under setting [2]. With “AUUAUGUAAGGAUAUCUUACAUGUGACUUCGGUCACUGUCAAGAGAAGGUACAUGAGGAUCACCCAUGUAUGAC”, the “apparent Kd” value under setting [3] is 14 nM and the “apparent Kd” value under setting [4] was 16.3 nM.

Turning to “AUUAUUAUAAAUUAAGGAAGAAUCAGAAGGCGUUACAUGAGGAUCACCCAUGUUUUGUAUAGUAACGAGGAUAUGAUAUGGAAA”, the “apparent Kd” value under setting [3] is 17.5 nM and the “apparent Kd” value under setting [4] worked out at 14 nM. The like results for “GUCAGCUCGUGAGGAUAUACAUGAUAGAUCGAUUAAUUAAUUAAUUUAACAUGAGGAUCACCCAUGUAGAAGGUACGAGCUGAU” were, in that order, 61.6 nM and 45.2 nM.

Consider “GUACAUGAGCAGAAGGGCAAUUAAUUAAAAUUUUAUGUUUAUCAGAUAUGCAGGAUAUGUUAAACAUGAGGAUCACCCAUGUAC”, for which the “apparent Kd” value stood at 191 nM under setting [1] and 48.5 nM under setting [2].

As for “AAUGCGGCAGGAUAUACAUGAGGAUCACCCAUGUAGAUCAGAUAUAUGGUCGAACCAUGUAGAAGGGCCGCAAA”, the “apparent Kd” value is, setting by setting: under setting [3], 34.3 nM; under setting [4], 129 nM. As to “AUAAAACAUGAGGAUCACCCAUGUCAGUUAUCAUGAGGAUAUCCGCCGACCCGGGCGUAAGGAGAAGGCAUAUAAU”, the “apparent Kd” value stood at 39.3 nM under setting [1] and 20.1 nM under setting [2]. Turning to “CAGUACUGAGGAUAUACAUGAGGAUCACCCAUGUGUUCCUGCUAGGAUAUUAGCAAAAGUAGAAGGCAGAAGGGAAUGUGCCUA”, the “apparent Kd” value reads like this: under setting [3], 6.93 nM; under setting [4], 6.73 nM.

For the sequence “AAUAUAAAAGAGCUGGAUACUCAAACAUGAGGAUCACCCAUGUAGGAUAUCAGCACGAUAAGUGCUGAGAAGGACAACCAGCUC”, the “apparent Kd” value was 14.6 nM under setting [3] and 15.6 nM under setting [4]. The matching figures for “UAGGUCGCAGGAUAUGCUGGGUGCAUAUCUUAGUGCAGGAGACAUGAGGAUCACCCAUGUAGAAGGGCGCGCUG”: 44.9 nM and 124 nM. “AUAUCCUAGAUAGGAUAUACUGAGGUUGAAUGGGUAGAAGGAUCGAUAGGGAAGACUACAUGAGGAUCACCCAUGUUGUGUAUU”: the “apparent Kd” value under setting [1] worked out at 99.4 nM and the “apparent Kd” value under setting [2] stood at 90.2 nM. In the case of “GUGGUCAGACAUGAGGAUCACCCAUGUGGAAUAAAUAACAGACAGGAUAUAUAAUAUAGGAUAUAGUAGAAGGGUCGAUUGGUG”, the “apparent Kd” value runs as follows: under setting [1], 81.9 nM; under setting [2], 85.8 nM. On to “AUUAUAUAGGUAGGAUAUAGAAUAUUAUUUUAACAUGAGGAUCACCCAUGUAACCUUAUGUGUAGCUAGAAGGACCAUUUAUUA”, for which the “apparent Kd” value was found to be 78 nM under setting [3] and 154 nM under setting [4].

Regarding “AAACAGCGAAGAUAAUAAUGAAUACAUGAGGAUCACCCAUGUAAGGAUAUCGUCAGGAAUACUGACGAGAAGGUACAUACGCUG”, the “apparent Kd” value was 16 nM under setting [3] and 22.4 nM under setting [4]. Regarding “UCGCUGCGAGGAUAUACAUGAGGAUCACCCAUGUACGGGUCCGGGUCUUUGUCUAUUGGUAGAAGGCGCAGUGA”, the “apparent Kd” value was found to be 55.7 nM under setting [3] and 175 nM under setting [4].

Turning to “UGAGGACAUGAGGAUCACCCAUGUAAGGAUAUGCGGAGAGAUUGGAGAGGUCGAGGAGGCAGAAGGUACAGGAC”, the “apparent Kd” value reads like this: under setting [3], 143 nM; under setting [4], 74.7 nM.

With “ACUAUACGAGGAUAUACUGUCGGGCCUCGGACAUAAAUACGACAUGAGGAUCACCCAUGUAGAAGGCGUUUACU”, the “apparent Kd” value under setting [3] amounted to 31.2 nM and the “apparent Kd” value under setting [4] is 54 nM.

Consider “CACGCAUGUGGAGGAUAUGCAGUUAACAUUAGCGCAGAAGGCCACAUGAGGAUCACCCAUGUCCGGCAUUAGCCGAUGUUGAUC”, for which the “apparent Kd” value worked out at 139 nM under setting [3] and 227 nM under setting [4]. Take “GGUGGACAUGAGGAUCACCCAUGUGAGGAUAUCGGCUGGCUAGUGGCGGAUGGCUUCUCGAGAAGGCGCAUAGU”: the “apparent Kd” value by setting is: under setting [3], 76.9 nM; under setting [4], 66 nM. “GAUAAGGAAGGAUAUGUGGCCUUAUACAUGAGGAUCACCCAUGUUACGACAUACCACUACACAGAAGGUCUAUUAC”: the “apparent Kd” value is, setting by setting: under setting [3], 32.2 nM; under setting [4], 30.5 nM. Turning to “AACAUACUGUACAUGAGGAUCACCCAUGUUCGGGCACUGUACAGAAGGCACGGGCAAAUGCGAGGUGAGGAUAUGUAGUUAGUG”, the “apparent Kd” value runs as follows: under setting [1], 122 nM; under setting [2], 49.8 nM. With “ACAUUUUAUGCAGGAUAUUGACAUAGGAUUAAACAAGAAGGGCAUUACAUGAGGAUCACCCAUGUUUUAUUGGUAUAUAAGUUC”, the “apparent Kd” value under setting [4] came out at 14 nM. Consider “UUUAACAGAGGAUAUGCGAAUAAAUAAAACUUUUUUUUUUAACAUGAGGAUCACCCAUGUAGAAGGCUGAUUUU”, for which the “apparent Kd” value is 45.7 nM under setting [3] and 47.7 nM under setting [4]. “UUACUAUUGGAGAAGGCUCGAUAAUAUAUAAAGGGAGGAUAUCCAACAUGAGGAUCACCCAUGUUUCACCCAUAUGAGGAUCAC”: the “apparent Kd” value by setting is: under setting [3], 14.8 nM; under setting [4], 15.7 nM. As to “CCAGAUAUGUAAGGAUAUAUAGUGGAAUACACUAUAGAAGGUAUGUGAGAACAUGAGGAUCACCCAUGUCAUUGGAUAUCUGGA”, the “apparent Kd” value is 37.1 nM under setting [1] and 39.3 nM under setting [2]. For “GGAUAGGACAGAGGAUAUACGUGCUAGAGAUACUAGCAAAGUUUCCUCACAUGAGGAUCACCCAUGUAGAAGGCUGUCCUAUCG”, the “apparent Kd” value runs as follows: under setting [3], 21.8 nM; under setting [4], 505 nM. The like results for “CACGAUGAUGUAGGAUAUAUGCUGGAAUACAGCAUAGAAGGACAUGAGGAUCACCCAUGUUAAGUGCCUCCAAGUAACAUCGUG” were, in that order, 15.4 nM and 22.4 nM. The matching figures for “GUCAGCUCGUGAGGAUAUACAACACUGCUUCGGCAGUGUAAUAAGAUCACAUGAGGAUCACCCAUGUAGAAGGCACGAGCUGAU”: 12 nM and 250 nM. “AAAAAACAUGAGGAUCACCCAUGUUAGGAUAUCGUGCAGAAAAAAAAAAAAAACUGCACGAGAAGGAACAAGGA”: the “apparent Kd” value was 74.5 nM under setting [3] and 98.8 nM under setting [4]. Take “GUCCUACAUGAGGAUCACCCAUGUGAGGAUAUGUGGUUAGCUGCUAGGUAGUUAGUAUGCAGAAGGUACGUGAA”: the “apparent Kd” value is 14.8 nM under setting [3] and 15.5 nM under setting [4]. Regarding “CUGCCGUAGGAGAAGGACGGCGGGUUAUUUUUGUACAUGAGGAUCACCCAUGUAGGAUAUCCUACGUCAGGCGACCUACUACAG”, the “apparent Kd” value worked out at 33 nM under setting [3] and 34.5 nM under setting [4]. The matching figures for “CCAAACUGAGGAUAUACAUGAGGAUCACCCAUGUGCCCGCGGUCAUAUGUAGCCUAGUGUAGAAGGCAGAAAAC”: 75.5 nM and 25 nM.

Values taken from the EternaBench riboswitch data.
